ChEMBL document CHEMBL1125478, “The discovery of (2S,3S)-cis-2-(diphenylmethyl)-N-[(2-methoxyphenyl)methyl]-1- azabicyclo[2.2.2]-octan-3-amine as a novel, nonpeptide substance P antagonisst” (J Med Chem, 1992)
pIC50: −log10 of the molar value.

Assays:
[1] = system: Cavia porcellus; assay: (§1) Inhibition of SP-induced plasma extravasation in guinea pig after peroral administration at a dose 15 mg/kg; type: functional; conditions: route oral
Summary of the method: (§2)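 Male Hartley guinea pigs (350-400 g), pentobarbital-anaesthetised; Evans Blue 30 mg/kg iv, then 5 min later SP (20 nM, 50 μL/site) intradermally. Dorsal skin punches extracted in formamide 24 h, 60 °C; OD 600 nm.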

[2] = species: Cavia porcellus; assay: Inhibition of capsaicin-induced plasma extravasation after 10 mL injection of 30 uM capsaicin in to the peritoneal cavity of guinea pig ureter; type: functional
Summary of the method: (§3)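 Fasted male Hartley guinea pigs (300-400 g), pentobarbital-anaesthetised; Evans Blue 30 mg/kg iv, then capsaicin 30 μM, 10 mL intraperitoneally. Compound 10 mg/kg po 1 h prior. Ureter removed after 10 min, formamide-extracted 24 h at 60 °C, OD 600 nm.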

[3] = system: Rattus norvegicus; assay: Inhibition of SP-induced salvation after intraperitoneal administration of the durg at a concentration of 50 mg/kg in rats; type: functional; conditions: ip
Summary of the method: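 Fasted male Sprague-Dawley rats given compound 50 mg/kg ip in 0.05 N HCl, or saline, 30 min before SP 4.7 nmol/kg by tail vein under pentobarbital. Saliva collected on preweighed swabs until response subsided (about 4 min), weighed. Percent inhibition of SP response.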

[4] = system: Cavia porcellus; assay: Inhibition of capsaicin-induced plasma extravasation in guinea pig ureter after intraperitoneal injection; type: functional; conditions: ip; summary of the method: as §3
[5] = molecular target: Substance-P receptor (Homo sapiens, UniProt P25103); assay: Binding affinity towards Tachykinin receptor 1 in human IM-9 cells using [3H]-substance P as ligand; type: cell-based
Summary of the method: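 Displacement of [³H]SP (0.5 nM final) from human IM-9 cell preparation in 50 mM TRIS-HCl pH 7.7 with MnCl2, BSA, bacitracin, leupeptin, […], phosphoramidon; 20 min, room temperature, dark. Filtration on polyethylenimine-soaked GF/B filters, scintillation counting. IC50 from six-point curves, duplicates; mean ± SEM of three experiments.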

[6] = molecular target: T1, Neuromedin-K receptor (Cavia porcellus, UniProt P30098); assay: Inhibitory activity against Tachykinin receptor 3 in guinea pig cortex [125I]-BH-eledoisin as radioligand
T1 sequence (P30098 whole entry): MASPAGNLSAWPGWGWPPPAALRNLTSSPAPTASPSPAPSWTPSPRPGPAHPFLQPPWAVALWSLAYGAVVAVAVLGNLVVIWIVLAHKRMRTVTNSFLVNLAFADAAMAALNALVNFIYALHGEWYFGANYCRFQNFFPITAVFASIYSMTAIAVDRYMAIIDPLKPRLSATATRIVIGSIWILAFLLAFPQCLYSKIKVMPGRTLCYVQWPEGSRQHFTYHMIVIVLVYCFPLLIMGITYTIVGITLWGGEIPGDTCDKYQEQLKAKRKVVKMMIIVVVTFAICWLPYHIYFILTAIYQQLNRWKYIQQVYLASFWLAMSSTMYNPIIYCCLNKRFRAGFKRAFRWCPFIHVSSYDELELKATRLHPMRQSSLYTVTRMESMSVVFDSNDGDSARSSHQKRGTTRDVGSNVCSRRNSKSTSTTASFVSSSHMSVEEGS
Summary of the method: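 Guinea pig cortical membranes (6 mg/mL) in 50 mM Tris-HCl with 1 mM MnCl₂, 50 μg/mL chymostatin, 0.02% BSA and 0.1 nM [¹²⁵I]BH-eledoisin final, with test compound, 60 min at 22 °C. Nonsaturable binding defined with 1 μM eledoisin. Filtration and radioactivity counting.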

[7] = species: Cavia porcellus; assay: Ability to block SP-induced excitation of neurons in the locus coeruleus in guinea pig brain; type: functional
[8] = molecular target: T2, Substance-K receptor (Mesocricetus auratus, UniProt P51144); assay: Inhibitory activity against [125I]neurokinin binding to Tachykinin receptor 2 in hamster urinary bladder
T2 sequence (P51144 whole entry): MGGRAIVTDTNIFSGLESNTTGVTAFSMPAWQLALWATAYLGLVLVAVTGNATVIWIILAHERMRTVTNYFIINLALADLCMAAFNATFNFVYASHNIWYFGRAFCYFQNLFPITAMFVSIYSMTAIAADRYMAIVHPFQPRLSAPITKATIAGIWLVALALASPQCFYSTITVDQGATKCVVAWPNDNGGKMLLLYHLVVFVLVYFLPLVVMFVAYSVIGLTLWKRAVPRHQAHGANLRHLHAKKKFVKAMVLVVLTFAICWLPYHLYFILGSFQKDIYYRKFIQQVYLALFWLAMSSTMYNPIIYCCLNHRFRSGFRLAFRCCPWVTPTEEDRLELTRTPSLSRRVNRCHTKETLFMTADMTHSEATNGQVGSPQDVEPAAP

[9] = system: Cavia porcellus; assay: as §1; type: functional; conditions: route oral; remark: listed apart in the source
Summary of the method: as §2, with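 “intradermally. Compound 15 mg/kg po 1 h before SP.” for “intradermally.”, “nm. Percent inhibition or ED50 with 95% confidence limits.” for “nm.”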

Chain of Substance-P receptor (P25103 whole entry): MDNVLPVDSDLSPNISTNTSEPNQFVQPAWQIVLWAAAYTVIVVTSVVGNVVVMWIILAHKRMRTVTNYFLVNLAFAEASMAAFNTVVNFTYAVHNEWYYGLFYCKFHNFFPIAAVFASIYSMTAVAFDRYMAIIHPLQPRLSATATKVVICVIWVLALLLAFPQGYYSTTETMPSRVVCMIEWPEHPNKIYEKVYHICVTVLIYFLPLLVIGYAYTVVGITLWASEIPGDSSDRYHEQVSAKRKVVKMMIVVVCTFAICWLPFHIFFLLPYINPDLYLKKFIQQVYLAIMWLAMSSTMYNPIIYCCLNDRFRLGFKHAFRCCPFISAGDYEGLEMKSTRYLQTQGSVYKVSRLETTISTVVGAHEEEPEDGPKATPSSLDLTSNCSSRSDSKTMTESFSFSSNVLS

Structure (SMILES)	inhibition in vivo at 15 mg/kg [1] [%]	Inhibition [2] [%]	inhibition in vivo at 50 mg/kg [3] [%]	ED50 [4] [mg/kg]	pIC50 [5]	pIC50 [6]	pIC50 [7]	pIC50 [8]	ED50 [9] [mg/kg]
Clc1ccc(CN[C@H]2C3CCN(CC3)[C@H]2C(c2ccccc2)c2ccccc2)cc1	8	34	< 27	–	–	–	–	–	–
COc1ccccc1CN[C@@H]1C2CCN(CC2)[C@@H]1C(c1ccccc1)c1ccccc1	39	–	< 66.9	6	–	–	–	–	–
Clc1ccccc1CN[C@H]1C2CCN(CC2)[C@H]1C(c1ccccc1)c1ccccc1	38	–	< 43.9	7	–	–	–	–	–
COc1ccccc1CN(C)[C@H]1C2CCN(CC2)[C@H]1C(c1ccccc1)c1ccccc1	13	-13	–	–	–	–	–	–	–
Clc1cccc(CN[C@H]2C3CCN(CC3)[C@H]2C(c2ccccc2)c2ccccc2)c1	-6	23	< 52.8	–	–	–	–	–	–
c1ccc(CN[C@H]2C3CCN(CC3)[C@H]2C(c2ccccc2)c2ccccc2)cc1	-9	-21	0	–	7.80	–	–	–	–
COc1ccccc1CN[C@H]1C2CCN(CC2)[C@@H]1C(c1ccccc1)c1ccccc1	28	18	11.3	–	–	–	–	–	–
CCc1ccccc1CN[C@H]1C2CCN(CC2)[C@H]1C(c1ccccc1)c1ccccc1	79	–	16.7	4	7.78	–	–	–	–
COc1ccccc1CN[C@H]1C2CCC(CC2)[C@H]1C(c1ccccc1)c1ccccc1	-9	-67	–	–	< 4.49	–	–	–	–
COc1ccccc1CN[C@H]1C2CCN(CC2)[C@H]1C(c1ccccc1)c1ccccc1 [CP-96345]	–	–	< 76.2	2.3	–	< 5.00	7.05	< 5.00	4.4
COc1ccccc1CN[C@H]1C2CCN(CC2)[C@H]1Cc1ccccc1	35	-30	0	–	6.31	–	–	–	–
